This is an account of results in ChEMBL document CHEMBL4732051, “The discovery of potent small molecule activators of human STING” (Eur J Med Chem, 2021).

Active and inactive are the calls of the source. The rule behind the calls is not given here.

Data set [1] in a line: AUC in BALB/c mouse at 5 mg/kg, iv measured up to 24 hrs by LC-MS/MS analysis. In kind it is ADME, organism-based. On the set-up: route intravenous, dose 5 mg/kg, time <=24. The conditions noted are these: in vivo. The gist of the method:
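Overnight-fasted mice, n=3 per group, single dose by lateral tail vein (iv) or oral gavage (po). Retro-orbital blood under isoflurane at 2 min–24 h (iv) or 5 min–24 h (po). Plasma spun at 1500 x g, 15 min, 4 °C, stored -80 °C, then analysed by LCMS.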

Data set [2] relates to Stimulator of interferon genes protein (Homo sapiens), Q86WV6 [UNDEFINED MUTATION]. Put plainly: Activation of human STING R232 in human CCRF-SB cells assessed as phosphorylation at (Ser366) at 10 uM incubated for 2 hrs and measured by Western blot analysis. The class given is cell-based. The conditions noted are these: filed as activator. Summed up: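 Tumor cell lines or human primary cells carrying endogenous STING variants; STING KO cells as control. 10µM for 2 h, then lysed in RIPA with phosphatase and protease inhibitors. 10 μg protein on 10% SDS-PAGE, blotted for pSTING (Ser366), pIRF3 (Ser396), STING, IRF3 and actin, ECL detection.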
(In western blotting, separated proteins are transferred to a membrane and probed.)

The next data set deals with CCRF-SB. Put plainly: Activation of human wild type STING R232 expressed in CCRF-SB cells assessed as phosphorylation at (Ser396) at 10 uM incubated for 2 hrs and measured by Western blot analysis. The note with it: filed as activator.
Data set [3] has as its system Stimulator of interferon genes protein (Homo sapiens), Q86WV6 [UNDEFINED MUTATION]. Put plainly: Activation of human STING R232 in human dendritic cells assessed as induction of CD86 measured by qt-PCR analysis. The class given is cell-based. The conditions noted are these: Dendritic cell, filed as activator. The gist of the method:
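PBMC isolated on Histopaque 1077, ACK-lysed, monocytes purified by MACS. Monocytes at 1 x 10^6 cells/ml in RPMI/10% FBS with 100ng/ml GMCSF and 50ng/ml IL4, 37 °C, 5% CO2, for 24–36 h. Compound added (1% DMSO final) for 6 h. CD86 and CD83 read by qPCR as fold of vehicle-treated cells.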

Chain of Stimulator of interferon genes protein (Homo sapiens), Q86WV6 [UNDEFINED MUTATION] (Q86WV6 whole entry, looked up, stated change not applied): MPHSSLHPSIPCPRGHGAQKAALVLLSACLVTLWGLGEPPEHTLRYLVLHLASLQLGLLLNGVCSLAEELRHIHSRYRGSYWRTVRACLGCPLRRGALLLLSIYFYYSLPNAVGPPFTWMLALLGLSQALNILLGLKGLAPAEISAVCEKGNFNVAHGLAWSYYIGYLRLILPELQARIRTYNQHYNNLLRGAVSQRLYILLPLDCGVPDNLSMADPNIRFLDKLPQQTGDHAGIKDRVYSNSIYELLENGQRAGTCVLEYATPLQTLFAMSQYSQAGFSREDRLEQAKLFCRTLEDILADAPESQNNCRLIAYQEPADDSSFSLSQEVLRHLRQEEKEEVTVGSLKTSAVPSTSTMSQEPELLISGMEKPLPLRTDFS

For the compound `CC1(C)C(=O)N(Cc2c(F)cccc2Cl)c2cc(C(=O)NCc3c(F)cc(F)cc3F)ccc21`, the area under the curve (AUC) (commonly the area under the concentration-time curve, a measure of exposure) at 24 h in data set [1] came out at 1220 ng·h/mL. In addition, the result (in data set [2]; with CCRF-SB; in data set [3]) was Active.
